Compounds with a hit are over-represented: about 2.3% of the library has one in this group of screens.
T cell modulator = T cell immune modulation candidate | 2C CD8+ T cell-vesicle binding, flow cytometry; active compounds read low | response (vesicle binding), % at 7 µM | 330,000 tested, 0.068% active;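 active means response, share of CD8 T cells binding vesicles, and their 90th percentile fluorescence all below set limits, cut at about 80% in these data, passing the limit was not always enough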;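 further: values below 100% mean blocked vesicle binding to the CD8+ T cells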
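Material: 2C TCR transgenic mouse naive CD8+ T cells, MACS-purified. Also added: QL9-charged Drosophila Ld/ICAM-1/B7-1 vesicles. Timing: binding 1.5 h at 37 °C. Measured by: high-throughput flow cytometry with anti-B7-1 and anti-CD8 staining. Read-out: percent CD8+ FL2 mean versus row control. Controls: Unloaded micro-vesicles (low), QL9 vesicles with 0.7% DMSO (high).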
Bim-Mcl-1 = inhibitors of Bim-Mcl-1 interaction, human; 190,000 tested, 0.1% active; AID 1009; Bead-based flow cytometry, Bim peptide-Mcl-1 binding; inhibition, % at 10 µM; in the data active means inhibition above about 40%;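 further: 0% = no compound tracer wells and 100% = peptide blocker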
DSG3 Ab inh = inhibitors of pemphigus antibody binding to human desmoglein-3; P32926; 310,000 tested, 0.48% active; DSG3-coupled beads, scFv-anti-DSG3-GFP binding, flow cytometry; active compounds read low; binding (percent of control), % at 10 µM; AID 588358;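 active means binding more than 3 SD below its plate's average and above zero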;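 further: hits lower antibody fragment binding to DSG3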
MCL1-BIM inh = disrupts human MCL1 binding to BIM-BH3 peptide. Q07820. GST-MCL1 / FITC-Bim-BH3 fluorescence polarization. inhibition, % at 10.9 µM. 320,000 tested, 0.68% active;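 active means inhibition above the mean inhibition of all tested compounds plus 3 SD, set per campaign, cut at about 40% in these data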;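 further: 0% = DMSO wells and 100% = unlabeled Bim-BH3 peptide control; higher means more loss of mP so more displacement of Bim peptide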
Mcl1-Bid inh = disrupts binding of human Mcl-1 to Bid peptide; 220,000 tested, 0.97% active; TR-FRET Mcl-1/Bid-Dy647 peptide binding, 1536-well; AID 1021; Q07820; inhibition, % at 21.7 µM;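 active means compounds that cut the binding signal by more than half at the single screening dose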;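 further: His-tagged Mcl-1 with europium anti-His antibody binding Bid BH3 peptide; 0% = Mcl-1 plus peptide wells and 100% = peptide-only wells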
Mcl1-Noxa inh = disrupts binding of human Mcl-1 to Noxa peptide; Q07820; TR-FRET Mcl-1/Noxa peptide binding, 2 h; inhibition, % at 21.7 µM; 220,000 tested, 1.5% active; AID 1022;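 active means compounds that cut the protein-peptide binding signal by more than 50% relative to plate controls in a single-dose test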;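 further: His-tagged Mcl-1 with rhodamine Noxa BH3 peptide and terbium anti-His antibody; 0% = Mcl-1 plus Noxa peptide wells and 100% = peptide-only wells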
* marks the source's active call; other numbers are inactive results; i = inactive; . = no result given.

SMILES	T cell modulator	Bim-Mcl-1	DSG3 Ab inh	MCL1-BIM inh	Mcl1-Bid inh	Mcl1-Noxa inh
O=C(NCCOc1ccccc1)C1CCC(=O)N(C2CCCCCC2)C1 (centres undefined)	519.6	.	102.7	2.5	.	.
CCOc1ccccc1-c1c2cc(O)c(=O)cc-2oc2cc(O)c(O)cc12	.	1.0	96.1	.	-25.2	59.1*
CC1(C)CC(=O)C=C(/C=C/c2ccccc2)C1	341.2	.	102.5	4.3	.	.
CN(C1=NC(=O)C(CC(=O)O)S1)c1ccc(O)cc1 (centres undefined)	229.5	-1.0	22.8*	-3.7	-19.8	20.4
COc1cccc(-c2cccc(NC(=O)C3CCN(Cc4cnn(C)c4)CC3)c2)c1	i	.	109.8	-3.8	.	.
COc1ccc(-c2nc(-n3c(C)c(C(C)=O)c(C(C)=O)c3C)sc2C)cc1	388.2	-2.0	.	2.0	98.4*	11.9
CN(CC(=O)Nc1ccccc1Cl)C(=O)C1CSC2(C)CCC(=O)N12 (centres undefined)	191.9	.	112.2	6.5	.	.
CNc1ccc(Br)cc(C(=O)/C=C/c2ccc(OC)cc2OC)c1=O	224.3	22.0	109.5	-38.2	-2.5	76.1*
O=C(CSc1nccc(=O)[nH]1)c1ccccc1Br	214.8	-2.0	98.0	12.1	70.9*	-9.0
COC(=O)Cn1cnc2c(cnn2-c2ccc(C)cc2)c1=O	460.4	.	97.8	6.2	.	.
O=C(Nc1nc(-c2cccc3ccccc23)cs1)c1ccc2c(c1)S(=O)(=O)c1ccccc1C2=O	114.2	0.0	99.6	2.8	27.9	62.5*
CS(=O)(=O)c1ccccc1C(=O)NCCC(c1ccccc1)c1ccccc1	329.2	.	44.8*	-18.7	.	.
O=C(O)CSc1cc(C(=O)c2ccccc2O)cn2c(=O)c3c(-c4ccccc4)csc3nc12	332.1	0.0	98.6	14.7	-33.0	86.5*
O=C(O)c1cc(S(=O)(=O)N2CCOCC2)c[nH]1	624.8	.	101.2	3.1	.	.
O=c1c2cnn(-c3ccccc3)c2nc(-c2cccs2)n1-c1cccc(Cl)c1	242.5	22.0	95.5	-11.4	79.3*	14.6
COc1ccc(-c2cc(C(=O)N(C)Cc3nc4ccccc4c(=O)[nH]3)c3ccccc3n2)cc1OC	400.7	.	93.1	.	.	.
Cc1ccccc1N(C(=O)c1ccccn1)C(C(=O)NCc1ccccc1)c1cccnc1 (centres undefined)	452.7	.	102.3	-2.9	.	.
CC(C)(C)N1C(=O)Cc2c1nc(N)c1c(N)nc(N3CCCCC3CO)c(C#N)c21 (centres undefined)	543.6	2.0	105.1	56.4*	-10.5	46.9
COc1ccc(Cl)cc1C(=O)Nc1ccncc1	130.1	.	102.9	-4.5	.	.
CC(=O)Nc1cccc(NC(=O)/C=C/c2ccc(S(=O)(=O)N3CCOCC3)cc2)c1	173.6	.	98.2	.	.	.
Cc1n[nH]c(C)c1S(=O)(=O)N1CCN(c2ccccn2)CC1	196.5	-3.0	97.7	-2.7	70.2*	-10.1
CCCCC1OC2(C)OC(=N)C1(C#N)C(C#N)(C#N)C2c1ccccc1 (centres undefined)	476.8	-5.0	79.2	11.3	-44.7	-7.2
COc1ccccc1/C=C/C(=O)OC(C)CN1CCCCC1 (centres undefined)	0.0	.	89.4*	-3.5	.	.
Cc1cc(C)c(S(=O)(=O)/N=C2\C=CC(=O)C(Cl)=C2)c(C)c1	232.3	1.0	88.8	32.1	46.7	95.5*
Cc1ccc(/C=C2\SC(=S)N(C3CCS(=O)(=O)C3)C2=O)o1 (centres undefined)	100.0	7.0	85.4	13.9	-58.8	-5.9
COc1ccc(C2CC(c3ccccc3C)n3nc(N)nc3N2)cc1 (centres undefined)	80.7	-1.0	105.5	-3.4	-28.1	16.2
O=c1c2cc(F)ccc2sn1-c1ccc(F)cc1	298.4	.	48.6*	19.6	.	.
C=CCn1c(SCC(=O)Nc2sc3c(c2C#N)CCC3)nnc1C1COc2ccccc2O1 (centres undefined)	387.0	0.0	106.2	-4.1	54.8*	29.8
O=C(c1ccccc1)c1ccc2nc(N3CCN(C(=O)c4ccco4)CC3)c3nncn3c2c1	888.4	0.0	98.5	7.7	6.2	55.8*

Screens deposited in PubChem by several laboratories.
